Assay [1] relates to FOSL1. Put plainly: Immunohistochemistry of xenograft tumor tissues. The format is in vivo, NOD‐SCID mice. As to conditions: Aspc‐1 and Bxpc‐3 models; LY‐1816 and dasatinib 40 mg/kg/d p.o., gemcitabine 80 mg/kg/wk; IHC. The method in brief: (§1)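 Six-week-old female NOD-SCID mice received 5 × 10⁶ to 1 × 10⁷ cells s.c. in the right flank. Treatment began at about 200 mm³. Test compound (40 mg/kg/d) was given once daily by oral gavage in 25% PEG400 plus 5% DMSO in water. Tumors were resected at the end of dosing. Frozen sections were immunostained and imaged by light microscopy.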

For assay [2], the system named is STAT3. Kind of assay: Western blot, STAT3 phosphorylation. In kind it is cell-based, human. As to conditions: Aspc‐1 and Bxpc‐3 cells, 12 hours. The method in brief: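 Aspc-1 and Bxpc-3 cells were grown overnight in complete medium and treated with test compound for 12 h. Cells were lysed in RIPA buffer and protein was quantified. Lysates were run on SDS-PAGE and transferred to PVDF, then blocked 2 h in TBS-T with 5% non-fat milk. Blots were probed for pAKT Ser473, pERK Thr202/Tyr204, pSTAT3 Tyr705, the matching total proteins and β-actin. Detection was by enhanced chemiluminescence.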
For orientation: In western blotting, separated proteins are transferred to a membrane and probed.

In assay [3] the test system is FOSL1. Kind of assay: Western blot, FOSL1 expression in intact cells. The format is cell-based, human. As to conditions: 10 PDAC cell lines, 12 hours.
Assay [4] concerns Aspc‐1 cells. Put plainly: Annexin V/PI apoptosis assay. The conditions noted are these: 24 hours. In kind it is cell-based, human. In short, it runs like this:
(§2)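 Cells were treated with a range of concentrations for 24 hours, washed with PBS, then stained with annexin V‑FITC and propidium iodide for 15 minutes in the dark. […] Early (annexin V) and late (PI) apoptotic cells are reported as percentages, mean of n = 3 with SD.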

The subject of a further assay is Aspc‐1 xenograft. Put plainly: Subcutaneous xenograft model. In kind it is in vivo, NOD‐SCID mice. As to conditions: Aspc‐1 model; LY‐1816 20 or 40 mg/kg/d p.o.; dasatinib 40 mg/kg/d p.o.; gemcitabine 80 mg/kg once a week. In short, it runs like this:
(§3)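 Female NOD‑SCID mice bearing s.c. right‑flank tumors (5 × 10⁶–1 × 10⁷ cells injected) were randomized at 100–200 mm³ (6–7 per group). They received test compound in 25% PEG400/5% DMSO/water by oral gavage once daily for 18 days, or vehicle. Tumors were measured by caliper every 3 days, with volume = length × width² × 0.5.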

In assay [5] the test system is Aspc‐1 cells. Put plainly: Transwell invasion assay. The format is cell-based, human. The method in brief: (§4)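 Inserts were precoated with polymerized collagen type I. Cells were seeded on the insert bottom in serum‑free medium with serial dilutions of test compound or vehicle, with 10% FBS medium in the lower chamber. After one day, cells were stained with calcein‑AM and optical sections taken at 10‑μm intervals. Invasion was scored as cells moving >20 μm into collagen; n = 3, mean with SD.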

For assay [6], the system named is STAT3. Put plainly: Immunohistochemistry of xenograft tumor tissues. In kind it is in vivo, NOD‐SCID mice. As to conditions: Aspc‐1 and Bxpc‐3 models; LY‐1816 and dasatinib 40 mg/kg/d p.o., gemcitabine 80 mg/kg/wk; IHC. The method in brief: as §1
The next assay has as its system Bxpc‐3 xenograft. Put plainly: Subcutaneous xenograft model. The format is in vivo, NOD‐SCID mice. The conditions noted are these: Bxpc‐3 model; LY‐1816 20 or 40 mg/kg/d p.o.; dasatinib 40 mg/kg/d p.o.; gemcitabine 80 mg/kg once a week. The method in brief: as §3
For assay [7], the system named is Bxpc‐3 cells. Put plainly: Annexin V/PI apoptosis assay. In kind it is cell-based, human. The conditions noted are these: 24 hours. In short, it runs like this: as §2
Assay [8] has as its system Bxpc‐3 cells. Put plainly: Transwell invasion assay. In kind it is cell-based, human. The method in brief:
as §4

Another assay concerns cleaved caspase‐3. Put plainly: Immunohistochemistry of xenograft tumor tissues. The format is in vivo, NOD‐SCID mice. The conditions noted are these: xenograft models; LY‐1816 40 mg/kg/d p.o., gemcitabine 80 mg/kg/wk; IHC. In short, it runs like this:
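Aspc‑1 or Bxpc‑3 s.c. tumors in NOD‑SCID mice were dosed p.o. daily from about 200 mm³, with vehicle controls. At study end, tumors were resected. Frozen sections were immunostained and imaged by light microscopy, and cleaved caspase‑3‑positive cells were counted.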

Assay [9] concerns the target Src (Homo sapiens, UniProt P12931). The format is cell-based. The conditions noted are these: 10 PDAC cell lines; 12 hours; western blot.
The subject of assay [10] is Bxpc‐3 cells. Put plainly: Wound healing assay. In kind it is cell-based, human. The conditions noted are these: 18 hours.
Assay [11] has as its system Src. Kind of assay: Immunohistochemistry of xenograft tumor tissues. In kind it is in vivo, NOD‐SCID mice. The conditions noted are these: Aspc‐1 and Bxpc‐3 models; LY‐1816 and dasatinib 40 mg/kg/d p.o., gemcitabine 80 mg/kg/wk; IHC.
The test system of assay [12] is Aspc‐1 cells. Kind of assay: Wound healing assay. In kind it is cell-based, human. As to conditions: 18 hours.

The structures appear in SMILES notation.

Sequence of Src (Homo sapiens, UniProt P12931) (P12931 whole entry): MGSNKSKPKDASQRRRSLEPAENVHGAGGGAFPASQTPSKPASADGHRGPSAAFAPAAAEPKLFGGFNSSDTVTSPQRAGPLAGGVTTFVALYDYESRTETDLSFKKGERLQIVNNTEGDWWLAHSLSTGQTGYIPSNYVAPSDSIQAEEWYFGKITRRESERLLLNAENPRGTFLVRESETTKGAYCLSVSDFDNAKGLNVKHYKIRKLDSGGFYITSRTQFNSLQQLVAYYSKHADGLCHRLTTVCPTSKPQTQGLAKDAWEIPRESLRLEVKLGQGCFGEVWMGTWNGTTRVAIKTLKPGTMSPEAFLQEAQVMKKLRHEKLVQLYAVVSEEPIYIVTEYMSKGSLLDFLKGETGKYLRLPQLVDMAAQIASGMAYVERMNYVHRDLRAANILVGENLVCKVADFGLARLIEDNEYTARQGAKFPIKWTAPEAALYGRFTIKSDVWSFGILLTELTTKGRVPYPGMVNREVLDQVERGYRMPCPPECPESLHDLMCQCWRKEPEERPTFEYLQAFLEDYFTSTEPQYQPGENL

Consider `Cc1nc(Nc2ncc(C(=O)Nc3c(C)cccc3Cl)s2)cc(N2CCN(CCO)CC2)n1` [dasatinib], for which, in the assay on FOSL1 [1], the “expression of FOSL1 in tumor tissues” value is “very weak or no influence on the phosphorylation of STAT3 or the expression of FOSL1”. In the assay with STAT3 [2], the “phosphorylation of STAT3” value was “very weak or no impact on the phosphorylation of STAT3”. The FOSL1 expression entry in the assay with FOSL1 [3] is recorded as “slight influence on FOSL1 expression”. In addition, the “apoptosis (annexin V and PI‐positive populations)” value in the assay on Aspc‐1 cells [4] and with Bxpc‐3 cells [7] was “also could induce apoptosis” in each case. Also, the antitumor activity entry in the assay on Aspc‐1 xenograft and with Bxpc‐3 xenograft was “also showed antitumor activities” throughout. Also, the cell invasion result in the assay on Aspc‐1 cells [5] and in the assay with Bxpc‐3 cells [8] was “poor ability to block cell invasion” in each case. Also, in the assay on STAT3 [6], the “phosphorylation of STAT3 in tumor tissues” value is “very weak or no influence on the phosphorylation of STAT3 or the expression of FOSL1”.
As for `Nc1ccn([C@@H]2O[C@H](CO)[C@@H](O)C2(F)F)c(=O)n1` [gemcitabine, reference compound], in the assay with FOSL1 [1], the “expression of FOSL1 in tumor tissues” value was “did not evidently inhibit the activities of Src or STAT3, nor FOSL1 expression”. Besides, in the assay on FOSL1 [3], the FOSL1 expression entry was “little inhibitory effect against Src and FOSL1 expression”. The “apoptosis (annexin V and PI‐positive populations)” value with Aspc‐1 cells [4] and in the assay on Bxpc‐3 cells [7] was “also could induce apoptosis” throughout. In addition, in the assay on cleaved caspase‐3, the “cleaved caspase‐3 stain in tumor tissues” value was “increase in the number of cleaved caspase‐3‐positive cells”. The antitumor activity result in the assay with Aspc‐1 xenograft and with Bxpc‐3 xenograft was “also showed antitumor activities” each time. The cell invasion entry in the assay with Aspc‐1 cells [5] and in the assay with Bxpc‐3 cells [8] was “poor ability to block cell invasion” throughout. In addition, the “phosphorylation of STAT3 in tumor tissues” value with STAT3 [6] is reported as “did not evidently inhibit the activities of Src or STAT3, nor FOSL1 expression”. The “phosphorylation of Src” value on Src [9] is “little inhibitory effect against Src and FOSL1 expression”. Moreover, the cell migration result in the assay with Bxpc‐3 cells [10] and with Aspc‐1 cells [12] was “very weak activity in blocking cell migration” in each case. For the same compound, the “phosphorylation of Src in tumor tissues” value with Src [11] is reported as “did not evidently inhibit the activities of Src or STAT3, nor FOSL1 expression”.

For the origin of these results see publication PMC6447837 (Cancer Science, 2019).
